NALP1 yeast inh: NALP1 inflammasome inhibitors in reconstituted yeast, colorimetric, S. cerevisiae, triplicate retest. S. cerevisiae NALP1/ASC/caspase-1 growth, X-gal OD620, 72 h. inhibition, % at 10 µM. 0.61% of 280,000 active; in the data active = inhibition mostly above about 24%, no sharp cut-off; inactive = mostly below about 32%
Arrestin-AP2 inh: inhibitors of beta-arrestin/AP2 binding, primary screen, biochemical, GPCR trafficking, flow cytometry | FITC-arrestin peptide / GST-AP2 beads; AP2 beta2 appendage carries R879A mutation | inhibition, % at 10 µM | 0.31% of 340,000 active | AID 504490, 2011;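 active = inhibition above a set limit, near 3 SD of compounds lacking own fluorescence, cut at about 54% in these data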;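 also: plate controls were DMSO wells for no effect and 5 µM unlabelled arrestin peptide for full effect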
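System: GST-AP2 R879A glutathione beads; medium: PBS, Tween 20 0.05%, BSA 0.1%; reagent: fluorescein-tagged arrestin peptide at 50 nM final; schedule: pre-incubation 12 min, peptide binding 1 h, room temperature; detection: flow cytometry, FL1 (488/535 nm); read-out: inhibition as reduced fluorescein signal on beads, percent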
ALR H2O2 inh: inhibitors of human ALR sulfhydryl oxidase, primary screen, biochemical, H2O2 detection, HRP-luminol luminescence, single point; FAD-linked sulfhydryl oxidase ALR (Homo sapiens), P55789; purified ALR, DTT oxidation; inhibition, % (no concentration beside the values); 3.8% of 290,000 active; AID 485317, 2010;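 active = mean replicate inhibition above about 79%, with every replicate also reaching it, limit read from the data; inconclusive = only one of the two criteria met; inactive = mean below limit and not every replicate reaching it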
Target sequence (P55789 whole entry, looked up): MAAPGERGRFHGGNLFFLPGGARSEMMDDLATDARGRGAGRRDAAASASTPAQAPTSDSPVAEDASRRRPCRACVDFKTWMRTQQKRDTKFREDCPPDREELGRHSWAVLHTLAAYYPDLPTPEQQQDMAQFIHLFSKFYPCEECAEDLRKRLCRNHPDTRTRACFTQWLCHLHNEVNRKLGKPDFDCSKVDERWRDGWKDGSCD
Pemphigus Ab inh: inhibitors of pemphigus antibody binding to DSG3, primary screen, biochemical, bead-based, flow cytometry, scFv-GFP. DSG3-coupled beads, scFv-anti-DSG3-GFP binding; hits give low values. binding (percent of control), % at 10 µM. AID 588358, 2011. Desmoglein-3 (Homo sapiens), P32926. 0.48% of 310,000 active;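 active = binding more than 3 SD below its plate's average and above zero; inconclusive = below that plate limit but binding exactly zero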;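 also: hits lower antibody fragment binding to DSG3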
PolyA inh: polyadenylation inhibitors in yeast reporter cells, primary screen, luminescence, S. cerevisiae. S. cerevisiae SKY197-pL101 polyadenylation reporter, beta-gal luminescence; efflux-impaired pdr1/pdr3 knockout yeast; score 100 = 6 SD above DMSO. activity score, % at 12 µM. 0.02% of 300,000 active;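 active = lowest replicate activity score at least 50, where 100 means six control SD above control mean; inconclusive = lowest score under 50 but half or more replicates reach 50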;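 also: yeast exposed to compound for 9 h at 30 °C; higher score means more reporter readthrough which indicates perturbed polyadenylation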
NLRP3 yeast inh: NALP3 inflammasome inhibitors in reconstituted yeast, primary screen, luminescence, uHTS | 0.39% of 330,000 active | Yeast reconstituted NLRP3/ASC/caspase-1, beta-gal luminescence, 24 h | inhibition, % at 10 µM;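 active = inhibition of 50% or more; inactive = inhibition below 50%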;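 also: plate controls were induced DMSO wells for no effect and uninduced yeast grown without galactose for full effect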
* = called active by the depositor; ? = inconclusive; / = no result given. Most compounds without a hit are left out; they make up all but 4.6% or so of the library.

SMILES	NALP1 yeast inh	Arrestin-AP2 inh	ALR H2O2 inh	Pemphigus Ab inh	PolyA inh	NLRP3 yeast inh
CC(=O)c1cccc(NC(=O)CSc2ccc(-c3ccc4c(c3)OCO4)nn2)c1	28.0	1.4	46.9	95.9	2.6	9.4
O=C(N/N=C/c1sc2ccccc2c1O)c1ccccc1	29.0	2.7	88.1*	109.9	17.9	19.6
O=C(NCc1ccc2c(c1)OCO2)c1cccc(C(=O)NCc2ccc3c(c2)OCO3)c1	21.0	5.5	-19.2	98.6	-11.0	4.3
O=C(CC1S/C(=N\S(=O)(=O)c2ccc(F)cc2)N(c2ccccc2)C1=O)Nc1ccccc1 (stereo unspecified)	22.6	5.0	-13.5	79.3*	5.0	13.1
NC(=O)c1ncn([C@@H]2O[C@H](CNCc3cccc(OC4CCCC4)c3)[C@@H](O)[C@H]2O)n1	/	2.5	/	92.7	/	/
COc1ccc(CCNC(=O)CC(=O)N/N=C\c2ccc(OCC(N)=O)cc2)cc1OC	/	/	/	98.0	/	/
Cc1c([N+](=O)[O-])cnc(Sc2ccccc2)c1[N+](=O)[O-]	/	-4.9	98.6*	109.8	-40.1	14.5
COc1ccc(CN2CCN(CC(O)Cn3c4ccccc4c4ccccc43)CC2)cc1 (stereo unspecified)	61.7*	-4.0	-20.9	102.8	-39.1	37.8
CC(=O)Oc1cc2oc(=O)cc(C)c2cc1Cl	-16.7	19.6	96.9*	115.1	7.1	9.6
COc1cc(-c2c(C#N)c(=O)[nH]c3c2c(C)nn3-c2ccccc2)ccc1O	-9.8	18.5	99.0*	111.7	10.7	7.0
CCOc1ccc(OCc2ccc(C(=O)N/N=C(\C)c3ccccn3)cc2)cc1	19.3	-1.4	-11.7	96.1	-21.2	/
CC(C)C[C@H](N)c1nnc(SCC(=O)Nc2ccc(Br)cc2)o1	29.8	2.7	99.0*	/	-10.8	0.4
CC(=O)Nc1ccc(SCCN2CC[C@@H](C)CCC2=O)cc1	/	-3.3	98.8*	111.0	/	4.7
COc1ccc(NC(=S)NCc2ccc(F)cc2)c(OC)c1	-7.9	11.7	98.7*	98.8	13.7	23.1
COc1ccccc1C(CNC(=O)CCNC(=O)c1ccccc1Cl)N1CCCC1 (stereo unspecified)	/	-11.4	-10.0	67.9	20.1	16.0
CC(NC(=O)c1ccc(Br)cc1)c1ccc2c(c1)CCCC2 (stereo unspecified)	34.5	0.9	/	130.6	-41.8	32.4
Cc1cc(Sc2nc(N)ncc2[N+](=O)[O-])ncn1	5.3	9.4	98.3*	94.7	0.3	25.9
CN(C(=O)c1cccc(NC(=O)Cc2ccc(NC(=O)C3CCCN(S(=O)(=O)c4cccc([N+](=O)[O-])c4)C3)cc2)c1)C1CCCCC1 (stereo unspecified)	/	2.7	/	101.7	/	/
O=S(=O)(c1ccccc1)N1CCN=C1SCc1cccnc1	22.5	-1.3	99.5*	92.7	8.7	2.8
O=C(Nc1ccc(Br)cn1)c1ccc(Br)s1	-3.8	10.5	1.3	101.3	-37.8	18.2
CC1CCN(C(=O)COc2ccc(Nc3ccccc3)cc2)CC1	-17.3	51.9	87.6*	/	31.6	8.8
O=C(Nc1cccc(-c2nc3ccccc3s2)c1)c1cc(-n2cnnc2)ccc1Cl	8.5	7.9	-9.6	87.3	-7.6	13.8
Nc1nc(NCCOCCO)nc(Nc2cccc(F)c2)c1[N+](=O)[O-]	-8.2	-2.4	16.8	95.1	16.0	17.2
Cc1ccc(Sc2ncccc2[N+](=O)[O-])cc1	10.7	-7.4	-26.1	103.9	15.5	-9.1
COc1ccc(C2=CSC3=NNC4(CCCCC4)NN23)cc1	7.9	-15.1	98.1*	87.4	-3.2	5.6
SMILES	NALP1 yeast inh	Arrestin-AP2 inh	ALR H2O2 inh	Pemphigus Ab inh	PolyA inh	NLRP3 yeast inh
CCN1CCN(Cc2c(O)ccc3c2O/C(=C\C=C\c2ccccc2)C3=O)CC1	17.0	31.8	-2.1	114.5	-16.2	-4.1
CCn1c(-c2ccco2)nc2ccccc21	27.4	-2.6	6.2	98.6	-10.9	13.1
CCNCC(=O)Nc1ccc(N2CCOCC2)cc1	2.5	-3.8	11.0	/	5.8	18.0
CS(=O)(=O)c1ccc(Cl)c(NC(=O)CSc2n[nH]c(-c3cccs3)n2)c1	/	0.5	/	89.8	/	12.4
COc1ccccc1NS(=O)(=O)c1ccc(C)c(C(=O)N2CCN(c3ccc(O)cc3)CC2)c1	/	5.7	99.1*	94.8	/	6.7
O=C(CCc1ccc(O)cc1)c1c(O)cc(O)cc1O[C@@H]1O[C@H](CO)[C@@H](O)[C@H](O)[C@H]1O	10.4	3.4	81.0*	114.1	-6.0	14.9
COCc1cc(=O)n2[nH]cc(-c3ccsc3)c2n1	8.0	-6.8	99.0*	97.3	10.4	-8.9
O=C(N1CCN=C1SCc1cccnc1)C12CC3CC(CC(C3)C1)C2	-2.6	0.1	98.9*	101.4	-2.4	2.2
O=c1cc(-c2ccccc2)oc2cc(O)c(O)c(O)c12	/	29.3	/	97.3	/	12.6
CC(C)c1ccc(/C=C/C(=O)CCC(=O)O)cc1	11.7	-1.1	97.8*	127.0	-14.3	-1.2
O=C(CN1C(=O)NC2(CCCC2)C1=O)NCc1ccc(Cl)cc1	/	26.8	-7.1	96.4	/	6.1
Cc1cccc2nc(CSCc3ccco3)cn12	-13.9	0.5	98.0*	105.3	4.1	15.7
C=C(c1ccc(O)cc1)c1ccc(O)cc1	/	-6.0	98.4*	107.4	20.6	18.1
COc1cccc(N2CCN(c3nc(C)cc(C)c3C#N)CC2)c1	14.3	6.1	85.7*	117.8	-9.0	21.5
COc1cccc(OCC(=O)N2CCCc3ccccc32)c1	15.3	9.8	-0.2	/	3.0	16.6
O=C(C1CCC(CNc2c(N3CCOCC3)c(=O)c2=O)CC1)N1CCN(c2ccccc2)CC1 (stereo unspecified)	20.9	0.1	87.5*	98.9	/	8.4
Cc1c(C(=O)NCc2ccco2)oc2ccc(Br)cc12	/	42.6	/	108.8	/	27.6
O=C(CN1CCN(c2cccc(C(F)(F)F)c2)CC1)N(C1CCCC1)C1CCS(=O)(=O)C1 (stereo unspecified)	/	-11.2	/	101.3	/	14.5
COc1ccc(-c2nc(CSCC(=O)N3CCN(C(=O)c4ccco4)CC3)c(C)o2)cc1OC	-2.8	2.4	98.9*	116.8	0.5	17.7
O=C(CN1C(=O)c2ccccc2S1(=O)=O)c1ccc(O)c(O)c1	/	9.7	?	99.8	3.1	5.0
FC(F)(F)c1ccccc1/C=N/n1c(COc2ccccc2)n[nH]c1=S	-9.4	-7.8	-6.2	103.5	-8.8	10.2
CN(C)c1ccc(N=Nc2ccccc2C(=O)OCC(=O)NC2CCCC2)cc1	29.7	5.1	96.9*	92.9	-10.0	15.6

Screening data: PubChem, several laboratories
